We go through 17 molecules from ChEMBL document CHEMBL1671780, “Analogues of σ receptor ligand 1-cyclohexyl-4-[3-(5-methoxy-1,2,3,4-tetrahydronaphthalen-1-yl)propyl]piperazine (PB28) with added polar functionality and reduced lipophilicity for potential use as positron emission tomography radiotracers” (J Med Chem, 2011).

The target of data set [1] is Sigma non-opioid intracellular receptor 1 (Cavia porcellus, UniProt Q60492). As to the kind of experiment: Displacement of [3H]-(+)-pentazocine from sigma 1 receptor in Dunkin guinea pig brain membrane without cerebellum. Type of data set: cell membranes. Background: Loss of bound radioactivity is the signal in a displacement assay; it reports binding, not function.
Sequence of Sigma non-opioid intracellular receptor 1 (Q60492 whole entry): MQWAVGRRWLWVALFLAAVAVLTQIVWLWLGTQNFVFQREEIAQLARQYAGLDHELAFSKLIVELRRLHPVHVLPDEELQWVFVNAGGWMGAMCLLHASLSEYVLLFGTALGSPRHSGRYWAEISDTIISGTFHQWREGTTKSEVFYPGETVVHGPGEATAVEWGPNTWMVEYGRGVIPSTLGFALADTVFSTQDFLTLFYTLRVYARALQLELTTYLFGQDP

Data set [2] in a line: Displacement of [3H]DTG from sigma 2 receptor in Wistar Hannover rat liver membrane in presence of (+)-pentazocine. The class given is cell membranes.
The nature of data set [3]: Inhibition of P-gp in MDCK-MDR1 cells by calcein-AM assay. Type of data set: cell-based, Canis lupus familiaris. In outline: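 MDCK-MDR1 cells overexpressing P-gp, grown in high-glucose DMEM with 10% FBS, were seeded at 50 000 cells/well and left overnight to reach confluence. Compound preincubated 30 min at 37 °C, then calcein-AM (2.5 μM final) added for a further 30 min. Cells washed with ice-cold PBS and fluorescence read at ex 485/em 535 nm relative to untreated cells. EC50 fitted from % fluorescence increase versus log dose.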

The test system of data set [4] is SK-N-SH. As to the kind of experiment: Antiproliferative activity against human SK-N-SH cells at 100 uM after 48 hts by MTT assay. The class given is functional. (Tetrazolium dyes change colour on reduction, which living cells bring about.)
A short description of data set [5]: Lipophilicity, log P of the compound. The class given is physicochemical. Conditions: octanol/water.
Data set [6] is described as follows: Octanol-aqueous phases partition coefficient, log D of the compound at pH 7.4. Type of data set: physicochemical. Conditions: octanol/aqueous phase.
Data set [7] concerns SK-N-SH. Kind of data set: Antiproliferative activity against human SK-N-SH cells after 48 hts by MTT assay. Type of data set: functional, cell-based. In outline: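 SK-N-SH neuroblastoma cells grown in RPMI 1640 with 10% FBS, glutamine, pyruvate and nonessential amino acids at 37 °C, 5% CO2. Seeded at 30 000 cells/well, then exposed next day to drug (0.1 μM-100 μM; solvent controls included). MTT 0.5 mg/mL added for 3 h at 37 °C after 48 h exposure, formazan dissolved in DMSO, absorbance read at 570 and 630 nm. EC50 from nonlinear curve fitting; means of ≥2 experiments.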

Data set [8] concerns the target Sigma non-opioid intracellular receptor 1 (Cavia porcellus) (UniProt Q60492). As to the kind of experiment: Displacement of [3H]-(+)-pentazocine from sigma 1 receptor in Dunkin guinea pig brain membrane without cerebellum at 10^-12M. The class given is cell membranes. In outline:
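σ1 binding with (+)-[3H]-pentazocine on guinea pig brain membranes lacking cerebellum; percent inhibition of specific binding recorded at a single 10-12 M test concentration. Means of ≥3 separate experiments.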

pEC50, pKi: −log10 of the molar value.

Sequence of Sigma non-opioid intracellular receptor 1 (Cavia porcellus) (Q60492 whole entry): as above

Take `COc1cccc2c1CCCC2N(C)CCN1CCN(C2CCCCC2)CC1` (racemic): the negative-log Ki (pKi) in data set [1] was 8.38; in data set [2], 7.82. For the same molecule, the pEC50 in data set [3] was 5.06. The inhibition at 100 µM in the data set on SK-N-SH [4] is 82%. For the same molecule, the logP in data set [5] is 4.83. This molecule displayed a logD in data set [6] of 1.83.

`COc1cccc2c1CCCC2CCCN1CCN(C2CCCCC2)CC1` (racemic): in data set [2], the pKi is 9.17. For the same molecule, the negative logarithm of the EC50 (pEC50) was 5.52 in data set [3] and 5.04 with SK-N-SH [7]. In data set [5], the logP turned out to be 5.08. In data set [6], this molecule showed a logD of 3.99.

`COc1cccc2c1CCC[C@@H]2NCCN1CCN(C2CCCCC2)CC1`: the results for the pKi in data set [1] and in data set [2] were 7.63 and 8.07, respectively. The pEC50 in data set [3] is 5.49. This molecule also showed an inhibition at 100 µM in the data set on SK-N-SH [4] of 33%.

For the molecule `COc1cccc2c1CCC[C@@H]2OCCN1CCN(C2CCCCC2)CC1`, the pKi was 8.49 in data set [1] and 8.33 in data set [2]. For the same molecule, the pEC50 in data set [3] is 5.77. In the data set on SK-N-SH [4], this molecule came in with an inhibition at 100 µM of 93%.

With `COc1cccc2c1CCC[C@@H]2NC(=O)CN1CCN(C2CCCCC2)CC1`, the pKi was 7.02 in data set [1] and 8.23 in data set [2]. Further, the pEC50 in data set [3] was 5.09. In the data set with SK-N-SH [4], this molecule showed an inhibition at 100 µM of 100%.

On to `COc1cccc2c1CCC[C@H]2OCCN1CCN(C2CCCCC2)CC1`, for which the pKi is 8.66 in data set [1] and 7.95 in data set [2]. Moreover, the pEC50 in data set [3] is 5.28. In addition, in the data set on SK-N-SH [4], the inhibition at 100 µM was 91%.

`COc1cccc2c1CCC[C@H]2CCCN1CCN(C2CCCCC2)CC1`: the pKi in data set [2] is 8.93. Besides, the pEC50 was 5.42 in data set [3] and 5.03 in the data set with SK-N-SH [7].

Turning to `COc1cccc2c(OCCN3CCN(C4CCCCC4)CC3)cccc12`, in data set [8], the inhibition is 65%. Also, the pKi in data set [2] was 8.62. Moreover, the pEC50 in data set [3] is 5.47; in the data set with SK-N-SH [7], 4.38. In data set [5], this molecule registered a logP of 3.94. The molecule further gave a logD in data set [6] of 2.88.

Turning to `COc1cccc2c1OCCC2CCCN1CCN(C2CCCCC2)CC1` (racemic), the pKi in data set [1] is 7.90; in data set [2], 8.01. In addition, in data set [3], the pEC50 is 5.28. The inhibition at 100 µM in the data set on SK-N-SH [4] was determined as 100%.

For the molecule `COc1cccc2c1CCCC2NCCN1CCN(C2CCCCC2)CC1` (racemic), the pKi in data set [1] was 7.62; in data set [2], 8.07. For the same molecule, in data set [3], the pEC50 is 5.00. In addition, in the data set on SK-N-SH [4], the inhibition at 100 µM is 48%. Besides, the logP in data set [5] was 3.05. The logD in data set [6] worked out at 0.89.

For the molecule `COc1cccc2c1CCC[C@H]2NCCN1CCN(C2CCCCC2)CC1`, the pKi in data set [1] was 7.87; in data set [2], 7.84. The pEC50 in data set [3] was 5.01. In addition, the inhibition at 100 µM in the data set on SK-N-SH [4] stood at 31%.

On to `COc1cccc2c1CCC[C@@H]2CCCN1CCN(C2CCCCC2)CC1`, for which, in data set [2], the negative-log Ki (pKi) is 9.31. The pEC50 in data set [3] is 5.36; in the data set with SK-N-SH [7] it was 5.04.

`COc1cccc2c1CCC[C@H]2NC(=O)CN1CCN(C2CCCCC2)CC1`: the pKi in data set [1] was 7.69; in data set [2], 8.00. Moreover, in data set [3], the negative logarithm of the EC50 (pEC50) was 5.18. In addition, the inhibition at 100 µM with SK-N-SH [4] was 100%.

Take `COc1cccc2c1CCCC2OCCN1CCN(C2CCCCC2)CC1` (racemic): the results for the pKi in data set [1] and in data set [2] were 8.41 and 8.04, respectively. In addition, the pEC50 in data set [3] is 5.62. The molecule further showed an inhibition at 100 µM with SK-N-SH [4] of 72%.

Turning to `COc1cccc2c1CCCC2NC(=O)CN1CCN(C2CCCCC2)CC1` (racemic), the pKi in data set [1] was 7.90; in data set [2], 7.88. In addition, the pEC50 in data set [3] was 5.06. The same molecule gave an inhibition at 100 µM in the data set on SK-N-SH [4] of 68%. For the same molecule, the logP in data set [5] is 3.69. The molecule also had a logD in data set [6] of 2.38.

On to `COc1cccc2c(NCCN3CCN(C4CCCCC4)CC3)cccc12`, for which the pKi in data set [1] was 8.26; in data set [2], 7.73. The pEC50 is 5.44 in data set [3] and 4.36 in the data set on SK-N-SH [7]. In data set [5], this molecule gave a logP of 4.08. For the same molecule, the logD in data set [6] was 2.88.

In the case of `COc1cccc2c(NC(=O)CN3CCN(C4CCCCC4)CC3)cccc12`, the results for the pKi in data set [1] and in data set [2] were 7.37 and 7.63, respectively. For the same molecule, the pEC50 in data set [3] is 5.04. Moreover, at 100 µM the inhibition in the data set with SK-N-SH [4] was 75%. This molecule also yielded a log partition coefficient (logP) in data set [5] of 3.44. For the same molecule, in data set [6], the log distribution coefficient (logD) stood at 2.18.

What is called pKi is −log10 of the Ki, conventionally taken in molar units. A word on the pEC50: it is the EC50 on a negative log10 scale, so that one unit is a factor of ten. The term inhibition denotes the relative decrease from the control value, in per cent. A word on the logP: it is the decadic logarithm of the partition coefficient of the neutral form, usually between octanol and water. Lower therefore signals lower lipophilicity. A word on the logD: it is lipophilicity at a set pH, counting ionised and neutral species. Low values mean lower lipophilicity, high ones higher lipophilicity.
